In ChEMBL document CHEMBL5329156, “Discovery and development of novel substituted monohydrazides as potent antifungal agents” (RSC Med Chem, 2023):
In brackets after ≈: the same amount, converted by molar mass. Activity calls are given as the source filed them. No cut-off for these calls is given here.

Tests used:
[1] = tested on: Aspergillus fumigatus; experiment: Antifungal activity against Aspergillus fumigatus NRRL 6113 assessed as fungal growth inhibition by double dilution method; assay type: functional
[2] = tested on: Kodamaea ohmeri; experiment: Antifungal activity against Kodamaea ohmeri AR Bank # 396 assessed as fungal growth inhibition by double dilution method; assay type: functional
How it was run: (§1)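 Broth microdilution after CLSI M27-A3/M38-A2 with minor changes. Single colony grown overnight in YPD at 35 °C, 200 rpm. Compound final range 0.06-31.3 µg/mL; incubated 48 h at 35 °C.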

[3] = tested on: [Candida] auris; experiment: Antifungal activity against Candida auris AR Bank # 0384 assessed as fungal growth inhibition by double dilution method; assay type: functional; conditions: Candidozyma auris; how it was run: as §1
[4] = tested on: Aspergillus fumigatus; experiment: Antifungal activity against Aspergillus fumigatus NRRL 163 assessed as fungal growth inhibition by double dilution method; assay type: functional
[5] = tested on: [Candida] auris; experiment: Antifungal activity against Candida auris AR Bank # 388 assessed as fungal growth inhibition by double dilution method; assay type: functional; conditions: Candidozyma auris; how it was run: as §1
[6] = tested on: Aspergillus fumigatus; experiment: Antifungal activity against Aspergillus fumigatus NRRL 5109 assessed as fungal growth inhibition by double dilution method; assay type: functional
[7] = tested on: [Candida] auris; experiment: Antifungal activity against Candida auris AR Bank # 381 assessed as fungal growth inhibition by double dilution method; assay type: functional; conditions: Candidozyma auris; how it was run: as §1
[8] = tested on: Candida albicans; experiment: Antifungal activity against itraconazole/fluconazole resistant Candida albicans ATCC 90819 assessed as fungal growth inhibition by double dilution method; assay type: functional
How it was run: (§2)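 Broth microdilution after CLSI M27-A3/M38-A2 with minor modifications. A single colony was grown overnight in YPD at 35 °C with shaking at 200 rpm. Cells were mixed 1:1 with compound (final 0.06-31.3 µg/mL, from DMSO stocks) and incubated 48 h at 35 °C.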

[9] = tested on: Clavispora lusitaniae; experiment: Antifungal activity against Clavispora lusitaniae AR Bank # 398 assessed as fungal growth inhibition by double dilution method; assay type: functional; how it was run: as §1
[10] = tested on: Nakaseomyces glabratus; experiment: Antifungal activity against Candida glabrata ATCC 2001 assessed as fungal growth inhibition by double dilution method; assay type: functional; how it was run: as §1
[11] = tested on: [Candida] haemuloni; experiment: Antifungal activity against Candida haemulonii AR Bank # 395 assessed as fungal growth inhibition by double dilution method; assay type: functional; conditions: Candidozyma haemuli; how it was run: as §1
[12] = tested on: Aspergillus flavus; experiment: Antifungal activity against Aspergillus flavus ATCC MYA-3631 assessed as fungal growth inhibition by double dilution method; assay type: functional
[13] = tested on: Candida albicans; experiment: Antifungal activity against itraconazole/fluconazole susceptible Candida albicans ATCC MYA-2310 assessed as fungal growth inhibition by double dilution method; assay type: functional; how it was run: as §2
[14] = tested on: Candida albicans; experiment: Antibiofilm activity against Candida albicans ATCC 10231 assessed as reduction in biofilm production at 1.96 to 3.9 microg/ml by biofilm formation assay; assay type: functional, organism-based; conditions: dose 1.96-3.9 µg/ml
[15] = tested on: [Candida] auris; experiment: Antifungal activity against Candida auris AR Bank # 387 assessed as fungal growth inhibition by double dilution method; assay type: functional; conditions: Candidozyma auris; how it was run: as §1
[16] = tested on: Candida albicans; experiment: Antifungal activity against Candida albicans ATCC 64124 assessed as fungal growth inhibition by double dilution method; assay type: functional; how it was run: as §2
[17] = tested on: Aspergillus nidulans; experiment: Antifungal activity against Aspergillus nidulans ATCC 38163 assessed as fungal growth inhibition by double dilution method; assay type: functional
[18] = tested on: [Candida] auris; experiment: Antifungal activity against Candida auris AR Bank # 384 assessed as fungal growth inhibition by double dilution method; assay type: functional; conditions: Candidozyma auris; how it was run: as §1
[19] = tested on: [Candida] auris; experiment: Antifungal activity against Candida auris AR Bank # 383 assessed as fungal growth inhibition by double dilution method; assay type: functional; conditions: Candidozyma auris; how it was run: as §1
[20] = tested on: [Candida] auris; experiment: Antifungal activity against Candida auris AR Bank # 386 assessed as fungal growth inhibition by double dilution method; assay type: functional; conditions: Candidozyma auris; how it was run: as §1
[21] = tested on: Pichia kudriavzevii; experiment: Antifungal activity against Pichia kudriavzevii AR Bank # 397 assessed as fungal growth inhibition by double dilution method; assay type: functional; how it was run: as §1
[22] = tested on: Candida duobushaemulonii; experiment: Antifungal activity against Candida duobushaemulonii AR Bank # 394 assessed as fungal growth inhibition by double dilution method; assay type: functional; conditions: Candidozyma duobushaemuli; how it was run: as §1
[23] = tested on: Candida albicans; experiment: Antifungal activity against itraconazole/fluconazole resistant Candida albicans ATCC MYA-1003 assessed as fungal growth inhibition by double dilution method; assay type: functional; how it was run: as §2
[24] = tested on: Candida duobushaemulonii; experiment: Antifungal activity against Candida duobushaemulonii AR Bank # 392 assessed as fungal growth inhibition by double dilution method; assay type: functional; conditions: Candidozyma duobushaemuli; how it was run: as §1
[25] = tested on: [Candida] auris; experiment: Antifungal activity against Candida auris AR Bank # 0390 assessed as fungal growth inhibition by double dilution method; assay type: functional; conditions: Candidozyma auris; how it was run: as §1
[26] = tested on: Saccharomyces cerevisiae; experiment: Antifungal activity against Saccharomyces cerevisiae AR Bank # 400 assessed as fungal growth inhibition by double dilution method; assay type: functional; how it was run: as §1
[27] = tested on: Pichia kudriavzevii; experiment: Antifungal activity against Pichia kudriavzevii ATCC 6258 assessed as fungal growth inhibition by double dilution method; assay type: functional; how it was run: as §1
[28] = tested on: Saccharomyces cerevisiae; experiment: Antifungal activity against Saccharomyces cerevisiae AR Bank # 399 assessed as fungal growth inhibition by double dilution method; assay type: functional; how it was run: as §1
[29] = tested on: Aspergillus terreus; experiment: Antifungal activity against Aspergillus terreus ATCC MYA-3633 assessed as fungal growth inhibition by double dilution method; assay type: functional
[30] = tested on: [Candida] auris; experiment: Antifungal activity against Candida auris AR Bank # 389 assessed as fungal growth inhibition by double dilution method; assay type: functional; conditions: Candidozyma auris; how it was run: as §1
[31] = tested on: Nakaseomyces glabratus; experiment: Antifungal activity against Candida glabrata ATCC 22019 assessed as fungal growth inhibition by double dilution method; assay type: functional; how it was run: as §1
[32] = tested on: Candida duobushaemulonii; experiment: Antifungal activity against Candida duobushaemulonii AR Bank # 391 assessed as fungal growth inhibition by double dilution method; assay type: functional; conditions: Candidozyma duobushaemuli; how it was run: as §1
[33] = tested on: Candida albicans; experiment: Antifungal activity against itraconazole/fluconazole resistant Candida albicans ATCC MYA-1237 assessed as fungal growth inhibition by double dilution method; assay type: functional; how it was run: as §2
[34] = tested on: Candida albicans; experiment: Antifungal activity against itraconazole/fluconazole susceptible Candida albicans ATCC MYA-2876 assessed as fungal growth inhibition by double dilution method; assay type: functional; how it was run: as §2
[35] = tested on: Candida albicans; experiment: Antifungal activity against Candida albicans ATCC 10231 assessed as fungal growth inhibition by double dilution method; assay type: functional; how it was run: as §1
[36] = tested on: [Candida] haemuloni; experiment: Antifungal activity against Candida haemulonii AR Bank # 393 assessed as fungal growth inhibition by double dilution method; assay type: functional; conditions: Candidozyma haemuli; how it was run: as §1
[37] = tested on: [Candida] auris; experiment: Antifungal activity against Candida auris AR Bank # 382 assessed as fungal growth inhibition by double dilution method; assay type: functional; conditions: Candidozyma auris; how it was run: as §1
[38] = tested on: [Candida] auris; experiment: Antifungal activity against Candida auris AR Bank # 385 assessed as fungal growth inhibition by double dilution method; assay type: functional; conditions: Candidozyma auris; how it was run: as §1
[39] = tested on: Cryptococcus neoformans; experiment: Antifungal activity against Cryptococcus neoformans ATCC MYA-895 assessed as fungal growth inhibition by double dilution method; assay type: functional; how it was run: as §1
[40] = tested on: [Candida] auris; experiment: Antifungal activity against Candida auris AR Bank # 390 assessed as fungal growth inhibition by double dilution method; assay type: functional; conditions: Candidozyma auris; how it was run: as §1

O=C(NNc1cc(Cl)cc(Cl)c1)c1ccccn1
MIC [1]: > 31.3 µg/mL | MIC [2]: 0.49 µg/mL (≈ 1.74 µM) | MIC [3]: 7.8 µg/mL (≈ 27.6 µM) | MIC [4]: > 31.3 µg/mL | MIC [5]: 3.9 µg/mL (≈ 13.8 µM) | MIC [6]: > 31.3 µg/mL | MIC [7]: 3.9 µg/mL (≈ 13.8 µM) | MIC [8]: 0.98 µg/mL (≈ 3.47 µM) | MIC [9]: 3.9 µg/mL (≈ 13.8 µM) | MIC [10]: 7.8 µg/mL (≈ 27.6 µM) | MIC [11]: 0.24 µg/mL (≈ 0.851 µM) | MIC [12]: > 31.3 µg/mL | MIC [13]: 1.95 µg/mL (≈ 6.91 µM) | Activity [14]: inactive | MIC [15]: 0.98 µg/mL (≈ 3.47 µM) | MIC [16]: 1.95 µg/mL (≈ 6.91 µM) | MIC [17]: 0.49 µg/mL (≈ 1.74 µM) | MIC [18]: 7.8 µg/mL (≈ 27.6 µM) | MIC [19]: 1.95 µg/mL (≈ 6.91 µM) | MIC [20]: 0.98 µg/mL (≈ 3.47 µM) | MIC [21]: 0.49 µg/mL (≈ 1.74 µM) | MIC [22]: 0.49 µg/mL (≈ 1.74 µM) | MIC [23]: 1.95 µg/mL (≈ 6.91 µM) | MIC [24]: 0.98 µg/mL (≈ 3.47 µM) | MIC [25]: 1.95 µg/mL (≈ 6.91 µM) | MIC [26]: 3.9 µg/mL (≈ 13.8 µM) | MIC [27]: 0.98 µg/mL (≈ 3.47 µM) | MIC [28]: 3.9 µg/mL (≈ 13.8 µM) | MIC [29]: 1.95 µg/mL (≈ 6.91 µM) | MIC [30]: 1.95 µg/mL (≈ 6.91 µM) | MIC [31]: 1.95 µg/mL (≈ 6.91 µM) | MIC [32]: 0.98 µg/mL (≈ 3.47 µM) | MIC [33]: 3.9 µg/mL (≈ 13.8 µM) | MIC [34]: 1.95 µg/mL (≈ 6.91 µM) | MIC [35]: 0.24 µg/mL (≈ 0.851 µM) | MIC [36]: 0.24 µg/mL (≈ 0.851 µM) | MIC [37]: 0.98 µg/mL (≈ 3.47 µM) | MIC [38]: 1.95 µg/mL (≈ 6.91 µM) | MIC [39]: 0.49 µg/mL (≈ 1.74 µM) | MIC [40]: 3.9 µg/mL (≈ 13.8 µM)
